Legend:
[1] = molecular target: T1, Neurotensin receptor type 2 (Rattus norvegicus) (UniProt Q63384); assay: Agonist activity at rat NTS2 stably expressed in CHOK1 cells assessed as induction of calcium release by FLIPR assay relative to SR142948a; format: functional, cell-based; conditions: CHO-K1
T1 sequence (whole entry): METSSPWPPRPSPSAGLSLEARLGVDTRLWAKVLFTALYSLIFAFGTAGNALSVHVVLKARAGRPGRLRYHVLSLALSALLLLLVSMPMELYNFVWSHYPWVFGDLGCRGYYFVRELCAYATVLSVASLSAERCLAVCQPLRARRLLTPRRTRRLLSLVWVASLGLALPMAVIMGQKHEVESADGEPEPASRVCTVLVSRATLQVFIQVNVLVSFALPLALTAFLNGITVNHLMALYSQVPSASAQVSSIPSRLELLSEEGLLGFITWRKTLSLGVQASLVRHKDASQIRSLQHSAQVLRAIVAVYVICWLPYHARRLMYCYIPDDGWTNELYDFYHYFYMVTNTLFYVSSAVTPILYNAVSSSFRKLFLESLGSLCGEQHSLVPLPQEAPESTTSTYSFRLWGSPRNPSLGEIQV
Outline: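 Rat NTS2 expressed in CHO-k1 cells, plated at 25000/well the day before the assay. Cells were loaded with Calcium 5 dye (1:20 in HBSS, 20 mM HEPES, 2.5 mM probenecid, pH 7.4) for 45 min at 37 °C, then pretreated with 10% DMSO added 1:10. Full-log compound dilutions were read on FLIPR Tetra every second for 100 s. Emax is expressed as % of the full-agonist standard; EC50 from a three-parameter logistic fit; at least three experiments in duplicate.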

[2] = molecular target: Neurotensin receptor type 1 (Rattus norvegicus) (UniProt P20789); assay: Antagonist activity at rat NTS1 stably expressed in CHOK1 cells assessed as inhibition of NT-induced calcium release by FLIPR assay; format: functional, cell-based; conditions: CHO-K1
Chain of Neurotensin receptor type 1 (Rattus norvegicus) (P20789 whole entry): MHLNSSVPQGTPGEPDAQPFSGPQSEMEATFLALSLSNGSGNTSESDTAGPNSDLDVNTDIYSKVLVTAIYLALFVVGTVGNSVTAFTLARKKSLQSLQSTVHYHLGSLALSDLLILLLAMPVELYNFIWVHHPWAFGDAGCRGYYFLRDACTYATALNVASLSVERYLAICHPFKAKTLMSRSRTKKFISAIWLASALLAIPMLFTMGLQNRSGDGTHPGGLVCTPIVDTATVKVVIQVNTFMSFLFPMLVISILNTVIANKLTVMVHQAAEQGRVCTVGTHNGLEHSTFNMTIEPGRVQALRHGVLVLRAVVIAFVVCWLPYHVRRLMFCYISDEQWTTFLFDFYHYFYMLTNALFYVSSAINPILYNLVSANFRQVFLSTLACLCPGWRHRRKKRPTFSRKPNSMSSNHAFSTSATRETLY
Outline: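 Rat NTS1 CHO-k1 cells, plated at 30000/well on the assay day. Cells were loaded with Calcium 5 dye (1:40 in HBSS, 20 mM HEPES, 2.5 mM probenecid, pH 7.4) for 45 min at 37 °C, then preincubated with compound for 15 min. […] Fluorescence (ex 485/em 525 nm) read for 60 s on FlexStation II; three-parameter logistic fit; at least three experiments in duplicate.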

[3] = molecular target: T2, Neurotensin receptor type 2 (Rattus norvegicus, UniProt Q63384); assay: Agonist activity at rat NTS2 stably expressed in CHOK1 cells assessed as induction of calcium release by FLIPR assay; format: functional, cell-based, CHO-K1
T2 sequence (Q63384 whole entry): T1 sequence (whole entry)

[4] = molecular target: T2, Neurotensin receptor type 2; assay: Displacement of [125I]NT at rat NTS2 overexpressed in CHOK1 cells after 30 mins by gamma counting; format: cell-based, CHO-K1
[5] = molecular target: Neurotensin receptor type 1 (Rattus norvegicus, UniProt P20789); assay: Agonist activity at rat NTS1 stably expressed in CHOK1 cells assessed as induction of calcium release by FLIPR assay; format: functional, cell-based; conditions: cho-k1
Chain of Neurotensin receptor type 1 (P20789 whole entry): as above

Compound | Emax [1] [%] | Ke [2] [nM] | also measured
COc1ccccc1-c1cc(C(=O)N[C@H](C(=O)O)C2CCCCC2)nn1-c1ccnc2cc(Cl)ccc12 | 25 | 1680 | –
COc1cccc(OC)c1-c1cc(C(=O)NC2(C(=O)O)CCCCC2)nn1-c1ccnc2cc(Cl)ccc12 | 78 | 157 | –
COc1ccc(-c2cc(C(=O)N[C@H](C(=O)O)C3CCCCC3)nn2-c2ccnc3cc(Cl)ccc23)c(OC)c1 | 12 | – | –
COc1ccccc1-c1cc(C(=O)NC2(C(=O)O)CCCCC2)nn1-c1ccnc2cc(Cl)ccc12 | 35 | 4550 | –
COc1cccc(OC)c1-c1cc(C(=O)NC2(C(=O)O)CCCCC2)nn1-c1cccc2ccccc12 | 35 | 230 | –
CCc1c(C(=O)N[C@H](C(=O)O)C2CCCCC2)nn(-c2ccnc3cc(Cl)ccc23)c1-c1c(OC)cccc1OC | 15 | – | EC50 ([3]; read-out: EC50): 94 nM; Ki [4]: 1180 nM
COc1cccc(OC)c1-c1cc(C(=O)NC2(C(=O)O)C3CC4CC(C3)CC2C4)nn1-c1ccc(C(=O)N(C)CCCN(C)C)cc1C(C)C (configuration not stated) | 100 | – | EC50 ([3]; read-out: EC50): 20 nM; Ki [4]: 6 nM
COc1cccc(OC)c1-c1cc(C(=O)N[C@H](C(=O)O)C2CCCCC2)nn1-c1cccc2ccccc12 | 45 | 58 | –
O=C(N[C@H](C(=O)O)C1CCCCC1)c1cc(-c2c(F)cccc2F)n(-c2ccnc3cc(Cl)ccc23)n1 | 15 | – | –
C[C@@H]1CN([C@H]2CC[C@](C#N)(c3ccc(F)cc3)CC2)CC[C@]1(C(=O)O)c1ccccc1 [LEVOCABASTINE] | 16 | – | EC50 [5]: Not Active
COc1ccc(OC)c(-c2cc(C(=O)N[C@H](C(=O)O)C3CCCCC3)nn2-c2ccnc3cc(Cl)ccc23)c1 | 19 | 1280 | –
COc1cccc(OC)c1-c1cc(C(=O)NC2(C(=O)O)C3CC4CC(C3)CC2C4)nn1-c1ccc(F)cc1 (configuration not stated) | 34 | 191 | –
COc1cccc(OC)c1-c1cc(C(=O)NC2(C(=O)O)CCCC2)nn1-c1ccnc2cc(Cl)ccc12 | 76 | 222 | –
COc1cccc(OC)c1-c1cc(C(=O)NC2(C(=O)O)C3CC4CC(C3)CC2C4)nn1-c1ccnc2cc(Cl)ccc12 (configuration not stated) [REMINERTANT] | 100 | – | EC50 ([3]; read-out: EC50): 120 nM; Ki [4]: 62 nM
COc1ccccc1-c1cc(C(=O)NC2(C(=O)O)CCCCC2)nn1-c1cccc2ccccc12 | 18 | 7380 | –
COc1cccc(OC)c1-c1cc(C(=O)N[C@H](C(=O)O)C2CCCCC2)nn1-c1ccnc2cc(Cl)ccc12 | 86 | 23 | –
COc1cccc(OC)c1-c1cc(C(=O)NC2C3CC4CC(C3)CC2C4)nn1-c1ccnc2cc(Cl)ccc12 (configuration not stated) | – | – | EC50 ([3]; cho-k1): Not Active
COc1ccccc1-c1cc(C(=O)N[C@H](C(=O)O)C2CCCCC2)nn1-c1cccc2ccccc12 | 18 | 1400 | –
COc1cccc(OC)c1-c1cc(C(=O)NC2(C(=O)O)CCCCC2)nn1-c1ccc(F)cc1 | 15 | – | –
CC[C@H](C)[C@H](NC(=O)[C@H](Cc1ccc(O)cc1)NC(=O)[C@@H]1CCCN1C(=O)[C@H](CCCN=C(N)N)NC(=O)[C@@H](N)CCCN=C(N)N)C(=O)N[C@@H](CC(C)C)C(=O)O | – | – | EC50 ([3]; cho-k1): Not Active
COc1cccc(OC)c1-c1cc(C(=O)NC2(C(=O)O)CCCCCC2)nn1-c1ccnc2cc(Cl)ccc12 | 89 | 42 | –
COc1cccc(OC)c1-c1cc(C(=O)N[C@H](C(=O)O)C2CCCCC2)nn1-c1ccc(F)cc1 | 22 | 3340 | –
